Legend:
[1] = Inhibition of HIV1 integrase strand transfer activity using 5'-end 32P labeled DNA substrate measured after 2 hrs by PAGE based phosphor imaging method; design: species or system Human immunodeficiency virus 1
Summary of the method: (§1)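 Gel-based assay, Mg2+ cofactor: 400 nM integrase with 20 nM DNA substrate 5′-32P-labeled on transferred strand in 50 mM MOPS pH 7.2, 7.5 mM MgCl2, 14 mM 2-mercaptoethanol, inhibitor or DMSO; 2 h at 37 °C. Stopped with formamide/SDS loading buffer; products resolved on 16% denaturing polyacrylamide gels, quantified by phosphorimaging.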

[2] = Inhibition of HIV1 integrase 3' processing activity using 5'-end 32P labeled DNA substrate measured after 2 hrs by PAGE based phosphor imaging method; design: species or system Human immunodeficiency virus 1; summary of the method: as §1
[3] = test system: Human immunodeficiency virus 1; assay: Selectivity ratio of EC50 for VSV-G pseudotyped HIV1 harboring integrase N155H mutant infected in HOS cells to EC50 for VSV-G pseudotyped HIV1 harboring wild-type integrase infected in HOS cells; assay type: functional
Summary of the method: (§2)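 Fold change is the EC50 against the mutant-IN vector divided by the EC50 against the WT-IN vector. Both come from the single-round luciferase infectivity assay in HOS cells, with a 3 h compound pretreatment followed by 48 h infection.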

[4] = test system: Human immunodeficiency virus 1; assay: Antiviral activity against VSV-G pseudotyped HIV1 harboring integrase H51Y mutant infected in HOS cells pretreated […] for 3 hrs followed by viral infection measured after 48 hrs by luciferase reporter gene assay; assay type: functional, cell-based; conditions: Human immunodeficiency virus 1, HOS
Summary of the method: (§3)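 Single-round luciferase HIV-1 vector (pNLNgoMIVR−ΔLUC carrying WT or mutant IN) was pseudotyped with VSV-g by calcium phosphate co-transfection of 293 cells, and supernatant was harvested after 48 h. HOS cells were seeded at 4000/well in DMEM with 5% FBS and 5% newborn calf serum. They were pretreated 3 h at 37 °C with 5–0.0001 μM (11 serial dilutions), then infected for 48 h. Luminescence was normalized to untreated cells, and EC50 came from nonlinear regression.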

[5] = test system: Human immunodeficiency virus 1; assay: Antiviral activity against VSV-G pseudotyped HIV1 harboring integrase Y143R mutant infected in HOS cells pretreated […] for 3 hrs followed by viral infection measured after 48 hrs by luciferase reporter gene assay; assay type: functional, cell-based; conditions: Human immunodeficiency virus 1, HOS; summary of the method: as §3
[6] = test system: Human immunodeficiency virus 1; assay: Antiviral activity against VSV-G pseudotyped HIV1 harboring integrase G140S/Q148H double mutant infected in HOS cells pretreated […] for 3 hrs followed by viral infection measured after 48 hrs by luciferase reporter gene assay; assay type: functional, cell-based; conditions: Human immunodeficiency virus 1, HOS; summary of the method: as §3
[7] = test system: Human immunodeficiency virus 1; assay: Antiviral activity against VSV-G pseudotyped HIV1 harboring integrase G118R mutant infected in HOS cells pretreated […] for 3 hrs followed by viral infection measured after 48 hrs by luciferase reporter gene assay; assay type: functional, cell-based; conditions: Human immunodeficiency virus 1, HOS; summary of the method: as §3
[8] = test system: Human immunodeficiency virus 1; assay: Antiviral activity against VSV-G pseudotyped HIV1 harboring integrase E92Q mutant infected in HOS cells pretreated […] for 3 hrs followed by viral infection measured after 48 hrs by luciferase reporter gene assay; assay type: functional, cell-based; conditions: Human immunodeficiency virus 1, HOS; summary of the method: as §3
[9] = test system: Human immunodeficiency virus 1; assay: Selectivity ratio of EC50 for VSV-G pseudotyped HIV1 harboring integrase H51Y/R263K double mutant infected in HOS cells to EC50 for VSV-G pseudotyped HIV1 harboring wild-type integrase infected in HOS cells; assay type: functional; summary of the method: as §2
[10] = test system: Human immunodeficiency virus 1; assay: Antiviral activity against VSV-G pseudotyped HIV1 harboring wild-type integrase infected in HOS cells pretreated […] for 3 hrs followed by viral infection measured after 48 hrs by luciferase reporter gene assay; assay type: functional, cell-based; conditions: Human immunodeficiency virus 1, HOS; summary of the method: as §3
[11] = test system: Human immunodeficiency virus 1; assay: Selectivity ratio of EC50 for VSV-G pseudotyped HIV1 harboring integrase G140S/Q148H mutant infected in HOS cells to EC50 for VSV-G pseudotyped HIV1 harboring wild-type integrase infected in HOS cells; assay type: functional; summary of the method: as §2
HOS = assay: Cytotoxicity against HOS cells assessed as reduction in cell viability after 48 hrs by ATPLite luminescence assay; assay type: cell-based; conditions: human, hos, 48 h
Summary of the method: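 HOS cells seeded at 4000 per well the day before, exposed to compounds over 250 to 0.05 μM at 37 °C for 48 h. ATP measured by luminescence after lysis and 20 min signal development at room temperature.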

[12] = test system: Human immunodeficiency virus 1; assay: Antiviral activity against VSV-G pseudotyped HIV1 harboring integrase R263K mutant infected in HOS cells pretreated […] for 3 hrs followed by viral infection measured after 48 hrs by luciferase reporter gene assay; assay type: functional, cell-based; conditions: Human immunodeficiency virus 1, HOS; summary of the method: as §3
[13] = test system: Human immunodeficiency virus 1; assay: Selectivity ratio of EC50 for VSV-G pseudotyped HIV1 harboring integrase Y143R mutant infected in HOS cells to EC50 for VSV-G pseudotyped HIV1 harboring wild-type integrase infected in HOS cells; assay type: functional; summary of the method: as §2
[14] = test system: Human immunodeficiency virus 1; assay: Selectivity ratio of EC50 for VSV-G pseudotyped HIV1 harboring integrase T66I mutant infected in HOS cells to EC50 for VSV-G pseudotyped HIV1 harboring wild-type integrase infected in HOS cells; assay type: functional; summary of the method: as §2
[15] = test system: Human immunodeficiency virus 1; assay: Selectivity ratio of EC50 for VSV-G pseudotyped HIV1 harboring integrase R263K mutant infected in HOS cells to EC50 for VSV-G pseudotyped HIV1 harboring wild-type integrase infected in HOS cells; assay type: functional; summary of the method: as §2
[16] = test system: Human immunodeficiency virus 1; assay: Selectivity ratio of EC50 for VSV-G pseudotyped HIV1 harboring integrase H51Y mutant infected in HOS cells to EC50 for VSV-G pseudotyped HIV1 harboring wild-type integrase infected in HOS cells; assay type: functional; summary of the method: as §2
[17] = test system: Human immunodeficiency virus 1; assay: Antiviral activity against VSV-G pseudotyped HIV1 harboring integrase N155H mutant infected in HOS cells pretreated […] for 3 hrs followed by viral infection measured after 48 hrs by luciferase reporter gene assay; assay type: functional, cell-based; conditions: Human immunodeficiency virus 1, HOS; summary of the method: as §3
[18] = test system: Human immunodeficiency virus 1; assay: Selectivity ratio of EC50 for VSV-G pseudotyped HIV1 harboring integrase G118R mutant infected in HOS cells to EC50 for VSV-G pseudotyped HIV1 harboring wild-type integrase infected in HOS cells; assay type: functional; summary of the method: as §2
[19] = test system: Human immunodeficiency virus 1; assay: Antiviral activity against VSV-G pseudotyped HIV1 harboring integrase T66I mutant infected in HOS cells pretreated […] for 3 hrs followed by viral infection measured after 48 hrs by luciferase reporter gene assay; assay type: functional, cell-based; conditions: Human immunodeficiency virus 1, HOS; summary of the method: as §3
[20] = test system: Human immunodeficiency virus 1; assay: Antiviral activity against VSV-G pseudotyped HIV1 harboring integrase H51Y/R263K double mutant infected in HOS cells pretreated […] for 3 hrs followed by viral infection measured after 48 hrs by luciferase reporter gene assay; assay type: functional, cell-based; conditions: Human immunodeficiency virus 1, HOS; summary of the method: as §3
[21] = test system: Human immunodeficiency virus 1; assay: Selectivity ratio of EC50 for VSV-G pseudotyped HIV1 harboring integrase E92Q mutant infected in HOS cells to EC50 for VSV-G pseudotyped HIV1 harboring wild-type integrase infected in HOS cells; assay type: functional; summary of the method: as §2

| Structure (SMILES) | IC50 [1] [nM] | IC50 [2] [nM] | Ratio EC50 [3] | EC50 [5] [nM] | EC50 [6] [nM] | EC50 [10] [nM] | Ratio EC50 [11] | CC50 (HOS) [nM] | Ratio EC50 [13] | EC50 [17] [nM] | other results |
| --- | --- | --- | --- | --- | --- | --- | --- | --- | --- | --- | --- |
| O=C(NCc1ccc(F)cc1F)c1c(O)c2ccc(N3CCOCC3)nc2n(O)c1=O | 1900 | > 333000 | – | – | – | – | – | – | – | – | – |
| CC(=O)OCCCCCc1cnc2c(c1)c(NCCO)c(C(=O)NCc1ccc(F)cc1F)c(=O)n2O | – | – | 2 | 4.1 | 5.3 | 5.3 | 1 | > 100000 | 0.8 | 10 | EC50 [4]: 7.4 nM; EC50 [7]: 15 nM; EC50 [8]: 3.8 nM; Ratio EC50 [9]: 3; EC50 [12]: 3.6 nM; Ratio EC50 [14]: 0.2; Ratio EC50 [15]: 0.7; Ratio EC50 [16]: 1; Ratio EC50 [18]: 3; EC50 [19]: 1.2 nM; EC50 [20]: 15 nM; Ratio EC50 [21]: 0.7 |
| Nc1c(C(=O)NCc2ccc(F)cc2F)c(=O)n(O)c2ncc(CCCCc3ccccc3)cc12 | – | 42000 | 4 | 4.7 | 128 | 11 | 12 | 13000 | 0.4 | 39 | – |
| O=C(NCc1ccc(F)cc1F)c1c(O)c2ccc(N3CCCCC3)nc2n(O)c1=O | 70000 | > 333000 | – | – | – | – | – | – | – | – | – |
| COc1ccc2c(N)c(C(=O)NCc3ccc(F)cc3F)c(=O)n(O)c2n1 | 11 | 18000 | 13 | 62 | 3600 | 30 | 120 | 2200 | 2 | 400 | – |
| CC(C)NC(=O)CCc1cnc2c(c1)c(N)c(C(=O)NCc1ccc(F)cc1F)c(=O)n2O | 2 | – | 2 | 8.7 | 13 | 5 | 3 | > 250000 | 2 | 11 | – |
| Nc1c(C(=O)NCc2ccc(F)cc2F)c(=O)n(O)c2ncc(CCC(=O)O)cc12 | 4 | – | 5 | 4.9 | 195 | 1.9 | 103 | > 250000 | 3 | 10 | – |
| COC(=O)CNc1c(C(=O)NCc2ccc(F)cc2F)c(=O)n(O)c2nc(N3CCOCC3)ccc12 | 6200 | > 333000 | – | – | – | – | – | – | – | – | – |
| COC(=O)CNc1c(C(=O)NCc2ccc(F)cc2F)c(=O)n(O)c2nc(OC)ccc12 | 42 | 20000 | 39 | 52 | – | 32 | – | 12000 | 2 | 1260 | – |
| Nc1c(C(=O)NCc2ccc(F)cc2F)c(=O)n(O)c2ncc(CCCC3CCCCC3)cc12 | – | 289000 | 3 | 112 | – | 53 | – | 27400 | 2 | 146 | – |
| Nc1c(C(=O)NCc2ccc(F)cc2F)c(=O)n(O)c2ncc(/C=C/C(=O)NCCO)cc12 | 7 | – | – | – | – | 196 | – | > 250000 | – | – | – |
| Nc1c(C(=O)NCc2ccc(F)cc2F)c(=O)n(O)c2ncc(CCC(=O)NCCO)cc12 | 2 | – | – | – | – | 263 | – | > 250000 | – | – | – |
| CN(C)CCCc1cnc2c(c1)c(N)c(C(=O)NCc1ccc(F)cc1F)c(=O)n2O | 14 | 3000 | 5 | 7 | 32 | 6.1 | 5 | 5000 | 1 | 29 | – |
| COC(=O)CNc1c(C(=O)NCc2ccc(F)cc2F)c(=O)n(O)c2ncc(CCCCCO)cc12 | 4 | 2100 | 3 | 3.5 | 42 | 3.3 | 13 | > 250000 | 1 | 11 | – |
| Nc1c(C(=O)NCc2ccc(F)cc2F)c(=O)n(O)c2nc(N3CCCCC3)ccc12 | 54000 | > 333000 | – | – | – | – | – | – | – | – | – |
| COC(=O)CNc1c(C(=O)NCc2ccc(F)cc2F)c(=O)n(O)c2nc(N3CCCCC3)ccc12 | 96000 | > 333000 | – | – | – | – | – | – | – | – | – |
| COc1ccc2c(O)c(C(=O)NCc3ccc(F)cc3F)c(=O)n(O)c2n1 | 33 | 32000 | – | – | – | 215 | – | 12000 | – | – | – |
| CC(C)NC(=O)/C=C/c1cnc2c(c1)c(N)c(C(=O)NCc1ccc(F)cc1F)c(=O)n2O | 6 | – | 6 | 11 | 286 | 2.1 | 136 | > 250000 | 5 | 12 | – |
| Nc1c(C(=O)NCc2ccc(F)cc2F)c(=O)n(O)c2ncc(CCCOCCO)cc12 | 2 | 1500 | 3 | 1.2 | 35 | 1.6 | 22 | > 250000 | 0.8 | 4.2 | – |
| CN(C)C(=O)/C=C/c1cnc2c(c1)c(N)c(C(=O)NCc1ccc(F)cc1F)c(=O)n2O | 5 | – | 9 | 7.2 | 58 | 1.6 | 36 | > 250000 | 5 | 15 | – |
| Nc1c(C(=O)NCc2ccc(F)cc2F)c(=O)n(O)c2nc(N3CCOCC3)ccc12 | 54000 | > 333000 | – | – | – | – | – | – | – | – | – |
| Nc1c(C(=O)NCc2ccc(F)cc2F)c(=O)n(O)c2ncc(CCc3ccccc3)cc12 | 14 | 48000 | 4 | 5.5 | 140 | 5.6 | 25 | 18000 | 1 | 21 | – |
| O=C(NCc1ccc(F)cc1F)c1c(O)c2cc(CCCCCO)cnc2n(O)c1=O | 12 | 14300 | 1 | 8.3 | 29 | 24 | 1 | > 250000 | 0.3 | 32 | – |
| CN(C)C(=O)CCc1cnc2c(c1)c(N)c(C(=O)NCc1ccc(F)cc1F)c(=O)n2O | 8 | – | 5 | 6 | 16 | 1.3 | 12 | > 250000 | 5 | 6.8 | – |
